The source made the active and inactive calls. The rule behind the calls is not given here.
Tests used:
Rattus norvegicus = organism: Rattus norvegicus; test: Inhibition of rat sodium channel site 2 at 10 uM
Summary of the method: (§1)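 Receptor, ion channel and transporter binding panel run at Cerep in duplicate. Percent inhibition measured at 10 μM compound.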

[1] = target: Neuronal acetylcholine receptor subunit alpha-7 (Rattus norvegicus, UniProt Q05941); test: Inhibition of biotinylated alpha-bungarotoxin binding to alpha7 nAChR in rat PC12 cells by FACS analysis; type: cell-based, PC-12
Chain of Neuronal acetylcholine receptor subunit alpha-7 (Q05941 whole entry): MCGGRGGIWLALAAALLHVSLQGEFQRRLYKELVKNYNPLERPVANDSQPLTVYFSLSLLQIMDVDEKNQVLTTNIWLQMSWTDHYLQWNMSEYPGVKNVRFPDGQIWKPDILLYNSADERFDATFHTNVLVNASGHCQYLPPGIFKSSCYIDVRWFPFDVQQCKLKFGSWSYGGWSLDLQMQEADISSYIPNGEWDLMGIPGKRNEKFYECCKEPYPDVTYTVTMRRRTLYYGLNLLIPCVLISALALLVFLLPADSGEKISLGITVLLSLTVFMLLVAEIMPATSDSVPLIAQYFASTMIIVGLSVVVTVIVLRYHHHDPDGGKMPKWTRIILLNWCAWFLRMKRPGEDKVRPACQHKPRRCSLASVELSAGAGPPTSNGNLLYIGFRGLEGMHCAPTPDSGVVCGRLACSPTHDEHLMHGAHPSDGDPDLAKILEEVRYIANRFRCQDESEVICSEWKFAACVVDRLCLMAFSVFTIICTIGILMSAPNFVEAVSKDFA
Summary of the method: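 Rat PC12 cells in binding buffer (PBS, 1.0% FBS, 0.02% sodium azide), 0.1% DMSO; biotinylated α-bungarotoxin 10 nM final, 1 h at room temperature; nonspecific binding defined with 1.5 μM unlabeled toxin. After washing, phycoerythrin-streptavidin 1.0 μg/mL final, 15 min in the dark; read by FACS. Screened at 10 and 1 μM, then eight-point 3-fold dilution IC50; mean of two or more experiments.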

Mus musculus [2] = test: Antiinflammatory activity against ovalbumin-induced allergic lung inflammation BALB/c mouse model assessed as reduction in eosinophils in brochoalveolar lavage fluid at 0.2 mg/kg, po bid administered on day 29 to 31 post ovalbumin challenge measured 8 hrs post last challenge relative to vehicle-treated control; type: functional, organism-based; design: dose 0.2 mg/kg
Summary of the method: (§2)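 Balb/c mice sensitized with ovalbumin by IP injection on days 1 and 14, then challenged intranasally with 100 μg ovalbumin on days 29, 30 and 31. Compound in saline given orally starting 30 min before each challenge; groups of six mice. Sham groups were saline-sensitized and allergen-challenged. BAL taken 8 h after the last challenge, with differential cell counts on slides.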

Mus musculus [3] = test: Antiinflammatory activity against ovalbumin-induced allergic lung inflammation BALB/c mouse model assessed as reduction in neutrophils in brochoalveolar lavage fluid at 30 mg/kg, po bid administered on day 29 to 31 post ovalbumin challenge measured 8 hrs post last challenge relative to vehicle-treated control; type: functional, organism-based; design: dose 30 mg/kg; settings: Bronchoalveolar lavage; summary of the method: as §2
[4] = Clearance in rat at 1 mg/kg, iv; type: ADME, organism-based; design: dose 1 mg/kg, route intravenous; settings: in vivo
[5] = Half life in rat at 1 mg/kg, iv; type: ADME, organism-based; design: dose 1 mg/kg, route intravenous; settings: in vivo
Mus musculus [6] = test: Antiinflammatory activity against ovalbumin-induced allergic lung inflammation BALB/c mouse model assessed as reduction in neutrophils in brochoalveolar lavage fluid at 0.2 mg/kg, po bid administered on day 29 to 31 post ovalbumin challenge measured 8 hrs post last challenge relative to vehicle-treated control; type: functional, organism-based; design: dose 0.2 mg/kg; settings: Bronchoalveolar lavage; summary of the method: as §2
[7] = Half life in mouse at 1 mg/kg, iv; type: ADME, organism-based; design: dose 1 mg/kg, route intravenous; settings: in vivo
[8] = Oral bioavailability in mouse at 5 mg/kg; type: ADME, organism-based; settings: in vivo
Cytochrome P450 2C19 = Cytochrome P450 2C19 (Homo sapiens, UniProt P33261); test: Inhibition of CYP2C19 (unknown origin); type: ADME
Chain of Cytochrome P450 2C19 (P33261 whole entry, canonical isoform): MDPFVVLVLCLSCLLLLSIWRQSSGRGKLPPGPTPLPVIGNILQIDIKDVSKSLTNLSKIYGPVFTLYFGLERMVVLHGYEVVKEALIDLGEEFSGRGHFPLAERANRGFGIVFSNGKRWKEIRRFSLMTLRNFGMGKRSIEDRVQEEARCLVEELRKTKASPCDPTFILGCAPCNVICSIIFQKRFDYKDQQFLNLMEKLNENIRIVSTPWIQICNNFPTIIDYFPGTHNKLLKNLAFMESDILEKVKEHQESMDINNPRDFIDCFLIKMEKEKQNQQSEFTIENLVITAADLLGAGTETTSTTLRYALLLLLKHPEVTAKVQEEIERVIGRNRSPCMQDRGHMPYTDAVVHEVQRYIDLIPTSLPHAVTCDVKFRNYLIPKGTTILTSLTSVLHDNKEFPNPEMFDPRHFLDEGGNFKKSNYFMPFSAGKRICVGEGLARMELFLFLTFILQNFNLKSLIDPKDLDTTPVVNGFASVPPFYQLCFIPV
Summary of the method: (§3)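 Each of five Cyp isoforms assayed with single probe substrates rather than a substrate cocktail. Run in duplicate at Cerep. IC50 lines come from a 5-concentration titration curve.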

[9] = target: Neuronal acetylcholine receptor; alpha4/beta2 (Homo sapiens, UniProt P17787+P43681); test: Inhibition of human alpha4beta2 nAChR at 10 uM by binding assay
Cytochrome P450 2D6 = Cytochrome P450 2D6 (Homo sapiens, UniProt P10635); test: Inhibition of CYP2D6 (unknown origin); type: ADME; summary of the method: as §3
Chain of Cytochrome P450 2D6 (P10635 whole entry): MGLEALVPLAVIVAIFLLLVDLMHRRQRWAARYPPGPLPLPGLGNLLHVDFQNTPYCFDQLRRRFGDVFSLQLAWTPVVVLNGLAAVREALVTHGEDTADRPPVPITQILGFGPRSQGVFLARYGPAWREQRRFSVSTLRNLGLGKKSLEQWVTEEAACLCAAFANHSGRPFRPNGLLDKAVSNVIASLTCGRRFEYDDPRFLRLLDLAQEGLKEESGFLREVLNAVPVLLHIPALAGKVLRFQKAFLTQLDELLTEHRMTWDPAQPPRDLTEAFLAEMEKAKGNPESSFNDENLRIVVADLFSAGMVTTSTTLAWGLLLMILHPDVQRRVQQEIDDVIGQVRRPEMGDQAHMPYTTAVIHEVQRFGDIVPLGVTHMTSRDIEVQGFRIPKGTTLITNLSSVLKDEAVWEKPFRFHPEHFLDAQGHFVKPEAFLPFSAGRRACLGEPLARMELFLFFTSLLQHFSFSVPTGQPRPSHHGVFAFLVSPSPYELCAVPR

Mus musculus [10] = test: Antiinflammatory activity against ovalbumin-induced allergic lung inflammation BALB/c mouse model assessed as reduction in total blood cells in brochoalveolar lavage fluid at 5 mg/kg, po bid administered on day 29 to 31 post ovalbumin challenge measured 8 hrs post last challenge relative to vehicle-treated control; type: functional; summary of the method: as §2
[11] = Ratio of drug uptake in brain to plasma in iv dosed mouse measured after 5 to 30 mins; type: ADME, organism-based; settings: brain and plasma, read-out: BPR
[12] = target: Voltage-gated inwardly rectifying potassium channel KCNH2 (Homo sapiens, UniProt Q12809); test: Inhibition of human ERG by whole-cell voltage clamp assay
Chain of Voltage-gated inwardly rectifying potassium channel KCNH2 (Q12809 whole entry): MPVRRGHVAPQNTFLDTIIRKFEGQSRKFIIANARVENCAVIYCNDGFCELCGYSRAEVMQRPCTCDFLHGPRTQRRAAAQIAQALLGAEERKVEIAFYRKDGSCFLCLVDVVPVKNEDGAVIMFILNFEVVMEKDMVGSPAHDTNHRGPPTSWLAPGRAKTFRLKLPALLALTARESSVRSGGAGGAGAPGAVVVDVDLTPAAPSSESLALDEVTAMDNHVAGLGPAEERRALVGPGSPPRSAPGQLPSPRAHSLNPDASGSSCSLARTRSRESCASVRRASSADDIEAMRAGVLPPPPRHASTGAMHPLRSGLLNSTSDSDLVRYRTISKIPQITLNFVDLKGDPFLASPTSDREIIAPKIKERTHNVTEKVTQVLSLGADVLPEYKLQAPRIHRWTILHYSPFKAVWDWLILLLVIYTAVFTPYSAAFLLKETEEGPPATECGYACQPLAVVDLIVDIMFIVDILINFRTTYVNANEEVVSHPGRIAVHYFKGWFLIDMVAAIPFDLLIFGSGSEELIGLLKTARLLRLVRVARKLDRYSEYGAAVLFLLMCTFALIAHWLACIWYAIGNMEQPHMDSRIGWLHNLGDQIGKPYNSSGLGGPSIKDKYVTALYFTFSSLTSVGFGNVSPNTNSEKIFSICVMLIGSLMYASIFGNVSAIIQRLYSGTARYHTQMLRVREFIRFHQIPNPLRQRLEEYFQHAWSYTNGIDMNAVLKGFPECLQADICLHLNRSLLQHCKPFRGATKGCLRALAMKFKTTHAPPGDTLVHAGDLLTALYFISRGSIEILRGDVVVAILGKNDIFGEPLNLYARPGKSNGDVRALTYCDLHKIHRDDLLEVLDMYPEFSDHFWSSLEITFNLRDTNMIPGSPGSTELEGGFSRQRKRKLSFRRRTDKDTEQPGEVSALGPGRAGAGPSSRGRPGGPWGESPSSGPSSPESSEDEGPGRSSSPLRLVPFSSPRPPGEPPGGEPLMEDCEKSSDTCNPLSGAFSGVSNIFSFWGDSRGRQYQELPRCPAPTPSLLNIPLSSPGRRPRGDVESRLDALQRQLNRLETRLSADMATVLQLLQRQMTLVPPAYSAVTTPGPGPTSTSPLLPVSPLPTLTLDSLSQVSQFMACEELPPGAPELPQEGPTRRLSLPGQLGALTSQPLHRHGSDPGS

[13] = Cmax in rat at 15 mg/kg, po; type: ADME, organism-based; design: dose 15 mg/kg, route oral; settings: in vivo
[14] = Oral bioavailability in rat at 15 mg/kg; type: ADME, organism-based; settings: in vivo
Cytochrome P450 1A2 = Cytochrome P450 1A2 (Homo sapiens, UniProt P05177); test: Inhibition of CYP1A2 (unknown origin); type: ADME; summary of the method: as §3
Chain of Cytochrome P450 1A2 (P05177 whole entry): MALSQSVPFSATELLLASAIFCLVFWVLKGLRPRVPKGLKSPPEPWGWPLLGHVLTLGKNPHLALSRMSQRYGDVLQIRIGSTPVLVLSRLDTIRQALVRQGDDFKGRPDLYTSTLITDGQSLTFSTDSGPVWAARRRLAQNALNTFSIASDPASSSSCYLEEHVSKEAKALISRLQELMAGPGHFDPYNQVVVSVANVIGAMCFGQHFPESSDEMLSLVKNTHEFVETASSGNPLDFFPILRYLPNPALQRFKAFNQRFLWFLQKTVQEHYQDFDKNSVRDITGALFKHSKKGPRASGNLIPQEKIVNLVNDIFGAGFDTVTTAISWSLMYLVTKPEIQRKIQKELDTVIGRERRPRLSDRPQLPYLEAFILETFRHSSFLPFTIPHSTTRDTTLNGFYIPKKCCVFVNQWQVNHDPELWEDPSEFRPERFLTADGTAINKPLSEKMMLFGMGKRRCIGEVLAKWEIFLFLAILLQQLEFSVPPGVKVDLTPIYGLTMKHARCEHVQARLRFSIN

Mus musculus [15] = test: Antiinflammatory activity against ovalbumin-induced allergic lung inflammation BALB/c mouse model assessed as reduction in neutrophils in brochoalveolar lavage fluid at 1 mg/kg, po bid administered on day 29 to 31 post ovalbumin challenge measured 8 hrs post last challenge relative to vehicle-treated control; type: functional; settings: Bronchoalveolar lavage; summary of the method: as §2
Cytochrome P450 3A4 = Cytochrome P450 3A4 (Homo sapiens, UniProt P08684); test: Inhibition of CYP3A4 (unknown origin); type: ADME; summary of the method: as §3
Chain of Cytochrome P450 3A4 (P08684 whole entry): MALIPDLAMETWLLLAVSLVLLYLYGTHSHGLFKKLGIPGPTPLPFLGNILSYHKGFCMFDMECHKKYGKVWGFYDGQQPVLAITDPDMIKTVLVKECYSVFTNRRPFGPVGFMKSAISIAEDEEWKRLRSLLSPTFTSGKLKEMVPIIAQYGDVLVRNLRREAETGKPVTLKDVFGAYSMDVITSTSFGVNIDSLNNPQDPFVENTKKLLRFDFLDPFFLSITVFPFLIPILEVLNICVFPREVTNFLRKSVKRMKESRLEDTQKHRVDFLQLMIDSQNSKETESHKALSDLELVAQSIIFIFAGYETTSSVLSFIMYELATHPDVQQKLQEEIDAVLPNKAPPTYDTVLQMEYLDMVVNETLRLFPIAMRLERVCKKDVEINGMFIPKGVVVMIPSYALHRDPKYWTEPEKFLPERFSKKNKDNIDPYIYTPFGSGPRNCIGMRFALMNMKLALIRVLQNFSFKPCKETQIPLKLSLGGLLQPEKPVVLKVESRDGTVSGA

Mus musculus [16] = test: Antiinflammatory activity against ovalbumin-induced allergic lung inflammation BALB/c mouse model assessed as reduction in eosinophils in brochoalveolar lavage fluid at 30 mg/kg, po bid administered on day 29 to 31 post ovalbumin challenge measured 8 hrs post last challenge relative to vehicle-treated control; type: functional, organism-based; design: dose 30 mg/kg; summary of the method: as §2
Cytochrome P450 2C9 = Cytochrome P450 2C9 (Homo sapiens, UniProt P11712); test: Inhibition of CYP2C9 (unknown origin); type: ADME; summary of the method: as §3
Chain of Cytochrome P450 2C9 (P11712 whole entry): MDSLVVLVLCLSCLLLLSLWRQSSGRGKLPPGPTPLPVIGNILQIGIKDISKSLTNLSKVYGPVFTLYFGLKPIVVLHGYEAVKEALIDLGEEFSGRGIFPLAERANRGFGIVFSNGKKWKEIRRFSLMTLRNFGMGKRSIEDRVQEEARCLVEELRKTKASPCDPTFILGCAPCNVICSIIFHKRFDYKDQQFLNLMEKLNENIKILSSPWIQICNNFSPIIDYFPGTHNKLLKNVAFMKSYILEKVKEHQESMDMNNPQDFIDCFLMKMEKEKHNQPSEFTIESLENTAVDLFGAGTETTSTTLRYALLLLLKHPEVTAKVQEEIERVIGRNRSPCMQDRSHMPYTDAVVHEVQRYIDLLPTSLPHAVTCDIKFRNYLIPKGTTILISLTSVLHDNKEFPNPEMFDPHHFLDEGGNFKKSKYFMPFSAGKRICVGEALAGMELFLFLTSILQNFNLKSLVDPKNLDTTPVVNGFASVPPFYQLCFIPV

Mus musculus [17] = test: Antiinflammatory activity against ovalbumin-induced allergic lung inflammation BALB/c mouse model assessed as reduction in eosinophils in brochoalveolar lavage fluid at 5 mg/kg, po bid administered on day 29 to 31 post ovalbumin challenge measured 8 hrs post last challenge relative to vehicle-treated control; type: functional; summary of the method: as §2
Mus musculus [18] = test: Antiinflammatory activity against ovalbumin-induced allergic lung inflammation BALB/c mouse model assessed as reduction in neutrophils in brochoalveolar lavage fluid at 5 mg/kg, po bid administered on day 29 to 31 post ovalbumin challenge measured 8 hrs post last challenge relative to vehicle-treated control; type: functional; settings: Bronchoalveolar lavage; summary of the method: as §2
[19] = target: Histamine H3 receptor (Homo sapiens) (UniProt Q9Y5N1); test: Inhibition of human histamine H3 receptor at 10 uM; summary of the method: as §1
Chain of Histamine H3 receptor (Homo sapiens) (Q9Y5N1 whole entry): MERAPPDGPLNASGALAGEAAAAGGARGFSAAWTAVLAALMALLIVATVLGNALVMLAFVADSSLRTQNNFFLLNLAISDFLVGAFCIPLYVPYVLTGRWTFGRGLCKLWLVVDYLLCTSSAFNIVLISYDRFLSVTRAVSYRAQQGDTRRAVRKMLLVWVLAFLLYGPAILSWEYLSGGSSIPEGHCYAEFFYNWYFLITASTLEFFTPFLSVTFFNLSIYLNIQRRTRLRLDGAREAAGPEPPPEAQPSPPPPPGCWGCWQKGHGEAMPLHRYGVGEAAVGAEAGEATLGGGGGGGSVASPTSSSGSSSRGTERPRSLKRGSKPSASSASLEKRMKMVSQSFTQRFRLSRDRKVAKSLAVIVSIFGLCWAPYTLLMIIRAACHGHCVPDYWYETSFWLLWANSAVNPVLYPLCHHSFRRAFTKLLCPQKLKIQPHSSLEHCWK

[20] = Half life in mouse at 5 mg/kg, po; type: ADME, organism-based; design: dose 5 mg/kg, route oral; settings: in vivo
[21] = Clearance in mouse at 1 mg/kg, iv; type: ADME, organism-based; design: dose 1 mg/kg, route intravenous; settings: in vivo
Mus musculus [22] = test: Antiinflammatory activity against ovalbumin-induced allergic lung inflammation BALB/c mouse model assessed as reduction in total blood cells in brochoalveolar lavage fluid at 0.2 mg/kg, po bid administered on day 29 to 31 post ovalbumin challenge measured 8 hrs post last challenge relative to vehicle-treated control; type: functional, organism-based; design: dose 0.2 mg/kg; summary of the method: as §2
Mus musculus [23] = test: Antiinflammatory activity against ovalbumin-induced allergic lung inflammation BALB/c mouse model assessed as reduction in total blood cells in brochoalveolar lavage fluid at 1 mg/kg, po bid administered on day 29 to 31 post ovalbumin challenge measured 8 hrs post last challenge relative to vehicle-treated control; type: functional; summary of the method: as §2
Mus musculus [24] = test: Antiinflammatory activity against ovalbumin-induced allergic lung inflammation BALB/c mouse model assessed as reduction in total blood cells in brochoalveolar lavage fluid at 30 mg/kg, po bid administered on day 29 to 31 post ovalbumin challenge measured 8 hrs post last challenge relative to vehicle-treated control; type: functional, organism-based; design: dose 30 mg/kg; summary of the method: as §2
[25] = Half life in rat at 15 mg/kg, po; type: ADME, organism-based; design: dose 15 mg/kg, route oral; settings: in vivo
Mus musculus [26] = test: Antiinflammatory activity against ovalbumin-induced allergic lung inflammation BALB/c mouse model assessed as reduction in eosinophils in brochoalveolar lavage fluid at 1 mg/kg, po bid administered on day 29 to 31 post ovalbumin challenge measured 8 hrs post last challenge relative to vehicle-treated control; type: functional; summary of the method: as §2
[27] = Cmax in mouse at 5 mg/kg, po; type: ADME, organism-based; design: dose 5 mg/kg, route oral; settings: in vivo

COc1ccc(NC(=O)N2CCNC[C@@H]2COc2cccnc2)cc1.Cl
inhibition (Rattus norvegicus): 48% | IC50 [1]: 0.019 µM | inhibition (Mus musculus [2]): inactive | inhibition (Mus musculus [3]): inactive | clearance [4]: 86 mL/min/kg | half-life [5]: 1.22 h | inhibition (Mus musculus [6]): inactive | half-life [7]: 0.65 h | bioavailability [8]: 76% | IC50 (Cytochrome P450 2C19): > 100 µM | inhibition [9]: 10% | IC50 (Cytochrome P450 2D6): > 100 µM | inhibition in vivo at 5 mg/kg (Mus musculus [10]): 63% | Kp [11]: ≤ 0.06 | IC50 [12]: 31 µM | Cmax [13]: 751 ng/mL | bioavailability [14]: 89% | IC50 (Cytochrome P450 1A2): > 100 µM | inhibition in vivo at 1 mg/kg (Mus musculus [15]): 61% | IC50 (Cytochrome P450 3A4): > 100 µM | inhibition (Mus musculus [16]): inactive | IC50 (Cytochrome P450 2C9): > 100 µM | inhibition in vivo at 5 mg/kg (Mus musculus [17]): 74% | inhibition in vivo at 5 mg/kg (Mus musculus [18]): 70% | inhibition [19]: 86% | half-life [20]: 1.73 h | clearance [21]: 103 mL/min/kg | inhibition (Mus musculus [22]): inactive | inhibition in vivo at 1 mg/kg (Mus musculus [23]): 53% | inhibition (Mus musculus [24]): inactive | half-life [25]: 2.35 h | inhibition in vivo at 1 mg/kg (Mus musculus [26]): 48% | Cmax [27]: 950 nM

— ChEMBL document CHEMBL3259628, “Discovery of novel 2-((pyridin-3-yloxy)methyl)piperazines as α7 nicotinic acetylcholine receptor modulators for the treatment of inflammatory disorders” (J Med Chem, 2014)
